From the RNAGym collection of RNA variant scans (doi:10.1126/science.aae0568)
This sample holds only a part of the variants without activity.

B1: tRNA (parent)
chain: GUUCCGUUGGCGUAAUGGUAACGCGUCUCCCUCCUAAGGAGAAGACUGCGGGUUCGAGUCCCGUACGGAACG

Variants of: B1
Test: yeast fitness relative to wild type (ratio to wild type); higher = fitter; tRNA-Arg(CCU), competitive growth, 37 C, YPD
Procedure, shortened: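 The tRNA-Arg(CCU) gene variants were made by chemical synthesis with a 3% per-site mutation rate at 69 sites and inserted at the native genomic locus of Saccharomyces cerevisiae. After pooling, the strains were competed in YPD at 37°C for 24 hours in six parallel replicates. Gene amplicons from the start population and each end population were read by 100-nucleotide paired-end sequencing, and Darwinian fitness relative to wild type was taken from genotype frequency changes. Genotypes needed ≥ 100 starting reads, and estimates < 0.5 were set to 0.5.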

Row | Variant | yeast fitness
1 | GUUCCGUUGGGGUAAUGGUAACGCGUCUCUCUCCUAAGGACAAGACUGCAGGUUCGAGUCCCGUACCGAACG [C11G C30U G41C G50A G67C] | ≤ 0.5
2 | GUUCCGUUGGGGUAAUGGUAACGCGUCUCCCUCGUAAGGAGAAGACUGCGGGUUCGAGCCCCGUACGGAACG [C11G C34G U59C] | ≤ 0.5
3 | GUUCCGUUGGGGUAAUGGUAACGCGUCUGCCUCCCAAGGAGAAGACAGCGGGUUCGAGUCCCGUACGCAACG [C11G C29G U35C U47A G68C] | ≤ 0.5
4 | GUUCCGUUGGGGUAAUGGUAACGCGUCUCCCUGCUAAGGAGAAGACUGCGGGUUCGUGUCCCGUACGGAACG [C11G C33G A57U] | ≤ 0.5
5 | GUUCCGUUGGGGUAAUGGUAACGCGUCUCCCUCGUAUGGAGAAGACUGCGGGUUCGAGUCCCGUACGGAACG [C11G C34G A37U] | ≤ 0.5
6 | GUUCCGUUGGGGUAAUGGUAACGCGUCUCCCUCUUAAGGAGAAGACUGCGGGUUCGAGUCCGGUACGGAACG [C11G C34U C62G] | 0.542
7 | GUUCCGUUGGGGUAAUGGUAACGCGUCUACCUCCUAAGGAGACGACUGCGGGUUCGAGUCCCGUACGGAACG [C11G C29A A43C] | 0.572
8 | GUUCCGUUGGGGUAAUGGUAACGCGUCUGCCUCCUAAGGAGAAGACUGCCGGUUCGAGUCCCGUACGGAACG [C11G C29G G50C] | ≤ 0.5
9 | GUUCCGUUGGGGUAAUGGUAACGCGUCUCUCUCCUAAGGAGAAGACUGCGGGUACGAGUCCCGUACGGAACG [C11G C30U U54A] | ≤ 0.5
10 | GUUCCGUUGGGGUAAUGGUAACGCGUCUCCUUCCAAGGGCGAAGACCGCGGGUUCGAGUCCCGGACGGAACG [C11G C31U U35A A37G A40C U47C U64G] | ≤ 0.5
11 | GUUCCGUUGGGGUAAUGGUAACGCGUCUUCCUCCUAAGGAGAAGACUGCGGGUUCGGGUCCCGUACGGAACG [C11G C29U A57G] | ≤ 0.5
12 | GUUCCGUUGGGGUAAUGGUAACGCGUCUCGCUACUAAGGAGAAGACUGCGGGUUCGCGUCACGUACGGAACG [C11G C30G C33A A57C C61A] | 0.583
13 | GUUCCGUUGGGGUAAUGGUAACGCGUCUUCCUCCUAAGGAGAAGACCGCGGGUUCGAGUCCCGUAAGGAACG [C11G C29U U47C C66A] | ≤ 0.5
14 | GUUCCGUUGGGGUAAUGGUAACGCGUCUCCCUCAUAAGGAGAAAAUUGCGGGUUCGAGUCCCGUACGAAACG [C11G C34A G44A C46U G68A] | ≤ 0.5
15 | GUUCCGUUGGGGUAAUGGUAACGCGUCUCCAUCCUAACGAGAAGACUGCGGGUUUGAAUCCCGUACGGAACG [C11G C31A G38C C55U G58A] | 0.577
16 | GUUCCGUUGGGGUAAUGGUAACGCGUCUCCCUUCUAAGGAGAAGACUGCGGGUUCGAGUCCCGUACGGAACG [C11G C33U] | ≤ 0.5
17 | GUUCCGUUGGGGUAAUGGUAACGCGUCUCCCUCGUAAGGAGAAGACUGCGGGUUGGAGUCCCGUACGGAACG [C11G C34G C55G] | ≤ 0.5
18 | GUUCCGUUGGGGUAAUGGUAACGCGUCUGCGUCCUAAGGAGAAGACUGCGGGUUCGAGUCCCGUACGGAACG [C11G C29G C31G] | ≤ 0.5
19 | GUUCCGUUGGGGUAAUGGUAACGCGUCUCCUUCCUAAGGAGUAGACUGCGGGUUCGAGUCCCGUACGGAUCG [C11G C31U A42U A70U] | ≤ 0.5

Row | Variant | yeast fitness
20 | GUUCCGUUGGGGUAAUGGUAACGCGUCUCGCUCCUAUGGAAAAGACUGCGGGCUCGAGUCCCGUACGGUACG [C11G C30G A37U G41A U53C A69U] | 0.516
21 | GUUCCGUUGGGGUAAUGGUAACGCGUCUCCGUCCUAAGGAGUAGACUGCGGGUUCGAGUCCCGUACGGAACG [C11G C31G A42U] | 0.527
22 | GUUCCGUUGGGGUAAUGGUAACGCGUCUCCCUCAUAAGGAGAAGACUGCGGGAUCGAGUCCCGUACGGAACG [C11G C34A U53A] | 0.609
23 | GUUCCGUUGGGGUAAUGGUAACGCGUCUGCGUCCUAUGGAGAAGACUGCGGGUUCGAGUCCCGUACGGAACG [C11G C29G C31G A37U] | 0.674
24 | GUUCCGUUGGGGUAAUGGUAACGCGUCUCUCUCCAAAGGAGAAGACUGCGGGGUCGAGUCCCGUACGGACCG [C11G C30U U35A U53G A70C] | ≤ 0.5
25 | GUUCCGUUGGGGUAAUGGUAACGCGUCUCUCUCCUAAGGAGAAGGCUGCGGGUUCGUGUCCUGUACGGAACG [C11G C30U A45G A57U C62U] | ≤ 0.5
26 | GUUCCGUUGGGGUAAUGGUAACGCGUCUCCCUACUAAGGGGAAGACUGCGGGUUCGAGUCCAGUACCGAACG [C11G C33A A40G C62A G67C] | ≤ 0.5
27 | GUUCCGUUGGGGUAAUGGUAACGCGUCUCACUCCUAAGGAGAAGACUGCGGGUUCGAGUCCGGUACGCAACG [C11G C30A C62G G68C] | ≤ 0.5
28 | GUUCCGUUGGGGUAAUGGUAACGCGUCUACCUCCUAAGGAGACGACUGCGGGUUCGAGUCCCGCACGGAACG [C11G C29A A43C U64C] | ≤ 0.5
29 | GUUCCGUUGGGGUAAUGGUAACGCGUCUUCUUCUUAAGGAGAAGACUGCGGGUUCGAGUCCAGUAUGGAACG [C11G C29U C31U C34U C62A C66U] | ≤ 0.5
30 | GUUCCGUUGGGGUAAUGGUAACGCGUCUGCCUCCUAAGGGAAAGACUGAGGGUUCGAGUCCGGUACGGAACG [C11G C29G A40G G41A C49A C62G] | 0.751
31 | GUUCCGUUGGGGUAAUGGUAACGCGUCUCUCUCCUAAGGAGAAGAGUGCGGGUUCGACUCCCGUACGGAACG [C11G C30U C46G G58C] | 0.617
32 | GUUCCGUUGGGGUAAUGGUAACGCGUCUCCCUCUUAAGGAGAAGACUGCGGGUUUGAGUCCCGUACGGAACG [C11G C34U C55U] | ≤ 0.5
33 | GUUCCGUUGGGGUAAUGGUAACGCGUCUUUCUCCUAAGGAGAAGACUGCGGGUUCGAGUCCCGUACGGAACG [C11G C29U C30U] | ≤ 0.5
34 | GUUCCGUUGGGGUAAUGGUAACGCGUCUCCCUCAUAAGGAGAAGACUGCGGGUUCGAGUACCGUACGGAACG [C11G C34A C60A] | ≤ 0.5
35 | GUUCCGUUGGGGUAAUGGUAACGCGUCUCCCUGCUAAGGAGAAGACUGCGGGUUCGAGUCCGGUACGGAACG [C11G C33G C62G] | ≤ 0.5
36 | GUUCCGUUGGGGUAAUGGUAACGCGUCUUCCUCCUAAGGAGAAGACUGCGGGUUCGAGUCCCGUACGGAACG [C11G C29U] | 0.557
37 | GUUCCGUUGGGGUAAUGGUAACGCGUCUGCCUCCUAAGGAGAAGACUGCGGGUUCGAGUCCCGUACGGAACG [C11G C29G] | 0.84
38 | GUUCCGUUGGGGUAAUGGUAACGCGUCUCUCUCCAAAGGAGAAGACUGCGGGGUCGAGUCCUGUACGGAACG [C11G C30U U35A U53G C62U] | ≤ 0.5
